Test results as given in ChEMBL document CHEMBL1806410, “Design and synthesis of pyridine-substituted itraconazole analogues with improved antifungal activities, water solubility and bioavailability” (Bioorg Med Chem Lett, 2011).
Values after ≈ are worked out from the molar mass of the structure shown.

Assays:
Candida albicans [1] = assay: Antifungal activity against Candida albicans JLC 31374 by broth microdilution method; format: functional
Outline: (§1)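 MICs were determined by broth microdilution following NCCLS guidelines (M38-P for filamentous fungi). The panel covered four yeast species and two Aspergillus species, with two strains per species. Itraconazole served as positive control.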

Aspergillus flavus [2] = assay: Antifungal activity against Aspergillus flavus JLC 30784 by broth microdilution method; format: functional; outline: as §1
Aspergillus flavus [3] = assay: Antifungal activity against Aspergillus flavus JLC 40437 by broth microdilution method; format: functional; outline: as §1
Candida albicans [4] = assay: Antifungal activity against Candida albicans JLC 30364 by broth microdilution method; format: functional; outline: as §1
Pichia kudriavzevii [5] = assay: Antifungal activity against Candida krusei JLC 30366 by broth microdilution method; format: functional; outline: as §1
Pichia kudriavzevii [6] = assay: Antifungal activity against Candida krusei JLC 30386 by broth microdilution method; format: functional; outline: as §1
Cryptococcus neoformans [7] = assay: Antifungal activity against Cryptococcus neoformans JLC 50122 by broth microdilution method; format: functional; outline: as §1
Cryptococcus neoformans [8] = assay: Antifungal activity against Cryptococcus neoformans JLC 50123 by broth microdilution method; format: functional; outline: as §1
Candida parapsilosis [9] = assay: Antifungal activity against Candida parapsilosis JLC 30365 by broth microdilution method; format: functional; conditions: Lodderomyces parapsilosis; outline: as §1
Aspergillus fumigatus [10] = assay: Antifungal activity against Aspergillus fumigatus JLC 30883 by broth microdilution method; format: functional; outline: as §1
Aspergillus fumigatus [11] = assay: Antifungal activity against Aspergillus fumigatus JLC 30506 by broth microdilution method; format: functional; outline: as §1
Candida parapsilosis [12] = assay: Antifungal activity against Candida parapsilosis JLC 30275 by broth microdilution method; format: functional; conditions: Lodderomyces parapsilosis; outline: as §1
[13] = Solubility of the compound in water at pH 1.2; format: physicochemical
[14] = Cmax in rat at 10 mg/kg, po administered as single dose; format: ADME, organism-based; set-up: dose 10 mg/kg, route oral; conditions: in vivo
Outline: (§2)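 Rats received a single dose of compound, either oral (10 mg/kg) or intravenous (10, 5 or 2.5 mg/kg). Plasma levels were followed, and the reported parameters were Cmax, Tmax, AUC0–t, half-life, clearance and bioavailability (F).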

[15] = AUC (0 to t) in rat at 10 mg/kg, po administered as single dose; format: ADME, organism-based; set-up: dose 10 mg/kg, route oral; conditions: plasma; outline: as §2
[16] = Half life in rat at 10 mg/kg, po administered as single dose; format: ADME, organism-based; set-up: dose 10 mg/kg, route oral; conditions: in vivo; outline: as §2
[17] = Tmax in rat at 10 mg/kg, po administered as single dose; format: ADME, organism-based; set-up: dose 10 mg/kg, route oral; conditions: in vivo; outline: as §2
[18] = Clearance in rat at 10 mg/kg, iv administered as single dose; format: ADME, organism-based; set-up: dose 10 mg/kg, route intravenous; conditions: in vivo; outline: as §2
[19] = AUC (0 to t) in rat at 10 mg/kg, iv administered as single dose; format: ADME, organism-based; set-up: dose 10 mg/kg, route intravenous; conditions: plasma; outline: as §2
[20] = Half life in rat at 10 mg/kg, iv administered as single dose; format: ADME, organism-based; set-up: dose 10 mg/kg, route intravenous; conditions: in vivo; outline: as §2
[21] = Oral bioavailability in rat at 10 mg/kg, administered as single dose; format: ADME, organism-based; conditions: in vivo; outline: as §2

SMILES | MIC (Candida albicans [1]) [µg/mL] | MIC (Aspergillus flavus [2]) [µg/mL] | MIC (Aspergillus flavus [3]) [µg/mL] | MIC (Candida albicans [4]) [µg/mL] | MIC (Pichia kudriavzevii [5]) [µg/mL] | MIC (Pichia kudriavzevii [6]) [µg/mL] | MIC (Cryptococcus neoformans [7]) [µg/mL] | MIC (Cryptococcus neoformans [8]) [µg/mL] | MIC (Candida parapsilosis [9]) [µg/mL] | MIC (Aspergillus fumigatus [10]) [µg/mL] | MIC (Aspergillus fumigatus [11]) [µg/mL] | MIC (Candida parapsilosis [12]) [µg/mL] | further results
CCC(C)n1ncn(-c2ccc(N3CCN(c4ccc(OC[C@H]5CO[C@](Cn6cncn6)(c6ccc(F)cc6F)O5)cc4)CC3)cn2)c1=O (some centres not stated) | 0.03 (≈ 0.0445 µM) | 0.5 (≈ 0.742 µM) | 0.5 (≈ 0.742 µM) | 0.03 (≈ 0.0445 µM) | 0.0625 (≈ 0.0928 µM) | 0.0625 (≈ 0.0928 µM) | 1 (≈ 1.48 µM) | 1 (≈ 1.48 µM) | 0.5 (≈ 0.742 µM) | 0.5 (≈ 0.742 µM) | 0.5 (≈ 0.742 µM) | 0.5 (≈ 0.742 µM) | 
CC(C)Cn1ncn(-c2ccc(N3CCN(c4ccc(OC[C@H]5CO[C@](Cn6cncn6)(c6ccc(F)cc6F)O5)cc4)CC3)cn2)c1=O | 0.015 (≈ 0.0223 µM) | 0.0625 (≈ 0.0928 µM) | 0.0625 (≈ 0.0928 µM) | 0.015 (≈ 0.0223 µM) | 0.125 (≈ 0.186 µM) | 0.125 (≈ 0.186 µM) | 0.25 (≈ 0.371 µM) | 0.25 (≈ 0.371 µM) | 0.25 (≈ 0.371 µM) | 0.125 (≈ 0.186 µM) | 0.125 (≈ 0.186 µM) | 0.25 (≈ 0.371 µM) | 
CC(CO)n1ncn(-c2ccc(N3CCN(c4ccc(OC[C@H]5CO[C@](Cn6cncn6)(c6ccc(F)cc6F)O5)cc4)CC3)cn2)c1=O (some centres not stated) | 0.0625 (≈ 0.0925 µM) | 0.125 (≈ 0.185 µM) | 0.125 (≈ 0.185 µM) | 0.0625 (≈ 0.0925 µM) | 0.0625 (≈ 0.0925 µM) | 0.0625 (≈ 0.0925 µM) | 0.0625 (≈ 0.0925 µM) | 0.0625 (≈ 0.0925 µM) | 0.5 (≈ 0.74 µM) | 1 (≈ 1.48 µM) | 1 (≈ 1.48 µM) | 0.5 (≈ 0.74 µM) | 
O=c1n(-c2ccc(N3CCN(c4ccc(OC[C@H]5CO[C@](Cn6cncn6)(c6ccc(F)cc6F)O5)cc4)CC3)cn2)cnn1CCO | < 0.0156 | 0.03 (≈ 0.0453 µM) | 0.03 (≈ 0.0453 µM) | < 0.0156 | 0.03 (≈ 0.0453 µM) | 0.03 (≈ 0.0453 µM) | < 0.0156 | < 0.0156 | 0.0156 (≈ 0.0236 µM) | 0.5 (≈ 0.756 µM) | 0.5 (≈ 0.756 µM) | 0.0156 (≈ 0.0236 µM) | 
CC(CO)Cn1ncn(-c2ccc(N3CCN(c4ccc(OC[C@H]5CO[C@](Cn6cncn6)(c6ccc(F)cc6F)O5)cc4)CC3)cn2)c1=O (some centres not stated) | < 0.0156 | 0.125 (≈ 0.181 µM) | 0.125 (≈ 0.181 µM) | < 0.0156 | < 0.0156 | < 0.0156 | 0.03 (≈ 0.0435 µM) | 0.03 (≈ 0.0435 µM) | < 0.0156 | 0.5 (≈ 0.725 µM) | 0.5 (≈ 0.725 µM) | < 0.0156 | 
CCC(C)n1ncn(-c2ccc(N3CCN(c4ccc(OCC5COC(Cn6cncn6)(c6ccc(Cl)cc6Cl)O5)cc4)CC3)cc2)c1=O (configuration not stated) [ITRACONAZOLE] | 0.125 (≈ 0.177 µM) | 0.125 (≈ 0.177 µM) | 0.125 (≈ 0.177 µM) | 0.125 (≈ 0.177 µM) | 0.0625 (≈ 0.0886 µM) | 0.0625 (≈ 0.0886 µM) | 1 (≈ 1.42 µM) | 1 (≈ 1.42 µM) | 0.25 (≈ 0.354 µM) | 0.25 (≈ 0.354 µM) | 0.25 (≈ 0.354 µM) | 0.25 (≈ 0.354 µM) | clearance [18]: 322 mL/min/kg; AUC(0-t) [19]: 343 ng·h/mL; solubility ([13]; buffer): 16 µg/mL (≈ 22.7 µM); Cmax [14]: 6.28 ng/mL; AUC(0-t) [15]: 27.5 ng·h/mL; half-life [20]: 22 h; bioavailability [21]: 8%; half-life [16]: 2.57 h; Tmax [17]: 3 h

Continued, in another order:

MIC (Candida albicans [1]) [µg/mL] | MIC (Aspergillus flavus [2]) [µg/mL] | MIC (Aspergillus flavus [3]) [µg/mL] | MIC (Candida albicans [4]) [µg/mL] | MIC (Pichia kudriavzevii [5]) [µg/mL] | MIC (Pichia kudriavzevii [6]) [µg/mL] | MIC (Cryptococcus neoformans [7]) [µg/mL] | MIC (Cryptococcus neoformans [8]) [µg/mL] | MIC (Candida parapsilosis [9]) [µg/mL] | MIC (Aspergillus fumigatus [10]) [µg/mL] | MIC (Aspergillus fumigatus [11]) [µg/mL] | MIC (Candida parapsilosis [12]) [µg/mL] | SMILES | further results
< 0.0625 | 4 (≈ 5.8 µM) | 4 (≈ 5.8 µM) | < 0.0625 | 2 (≈ 2.9 µM) | 2 (≈ 2.9 µM) | 0.0625 (≈ 0.0906 µM) | 0.0625 (≈ 0.0906 µM) | < 0.0625 | 4 (≈ 5.8 µM) | 4 (≈ 5.8 µM) | < 0.0625 | CC(CCO)n1ncn(-c2ccc(N3CCN(c4ccc(OC[C@H]5CO[C@](Cn6cncn6)(c6ccc(F)cc6F)O5)cc4)CC3)nc2)c1=O (some centres not stated) | 
0.0075 (≈ 0.0114 µM) | 0.125 (≈ 0.189 µM) | 0.125 (≈ 0.189 µM) | 0.0075 (≈ 0.0114 µM) | 0.0625 (≈ 0.0947 µM) | 0.0625 (≈ 0.0947 µM) | 0.25 (≈ 0.379 µM) | 0.25 (≈ 0.379 µM) | 0.25 (≈ 0.379 µM) | 0.125 (≈ 0.189 µM) | 0.125 (≈ 0.189 µM) | 0.25 (≈ 0.379 µM) | CC(C)n1ncn(-c2ccc(N3CCN(c4ccc(OC[C@H]5CO[C@](Cn6cncn6)(c6ccc(F)cc6F)O5)cc4)CC3)cn2)c1=O | solubility ([13]; water, read-out: solubility): 320 µg/mL (≈ 485 µM); Cmax [14]: 159 ng/mL; AUC(0-t) [15]: 1220 ng·h/mL; half-life [16]: 3.45 h; Tmax [17]: 3 h
0.0625 (≈ 0.0909 µM) | 0.0625 (≈ 0.0909 µM) | 0.0625 (≈ 0.0909 µM) | 0.0625 (≈ 0.0909 µM) | 0.125 (≈ 0.182 µM) | 0.125 (≈ 0.182 µM) | 0.125 (≈ 0.182 µM) | 0.125 (≈ 0.182 µM) | 0.5 (≈ 0.727 µM) | 0.5 (≈ 0.727 µM) | 0.5 (≈ 0.727 µM) | 0.5 (≈ 0.727 µM) | CCC(CC)n1ncn(-c2ccc(N3CCN(c4ccc(OC[C@H]5CO[C@](Cn6cncn6)(c6ccc(F)cc6F)O5)cc4)CC3)cn2)c1=O | 
